The values that follow come from article PMC6736600 (Cell chemical biology, 2019).

Read-outs that look alike come from different tables or passages of the source.

One series addresses human CXCR4 (Homo sapiens, UniProt P61073). As to conditions: CXCL12 binding IC50, WT CXCR4, 125I-CXCL12, HEK-293 membranes; ± SD.
A further series deals with N119^3.35A CXCR4 (Homo sapiens, UniProt P61073, N119A). The format is cell-based. As to conditions: for functional classification on the N119^3.35A CAM: dose-response without CXCL12, classification at 1 μM by one-way ANOVA vs DMSO; for signal as % maximum of the WT signaling levels: N119^3.35A CAM, basal CAM activity roughly 47% of maximum WT response to CXCL12.
N119^3.35A CXCR4, sequence (P61073 whole entry N119A): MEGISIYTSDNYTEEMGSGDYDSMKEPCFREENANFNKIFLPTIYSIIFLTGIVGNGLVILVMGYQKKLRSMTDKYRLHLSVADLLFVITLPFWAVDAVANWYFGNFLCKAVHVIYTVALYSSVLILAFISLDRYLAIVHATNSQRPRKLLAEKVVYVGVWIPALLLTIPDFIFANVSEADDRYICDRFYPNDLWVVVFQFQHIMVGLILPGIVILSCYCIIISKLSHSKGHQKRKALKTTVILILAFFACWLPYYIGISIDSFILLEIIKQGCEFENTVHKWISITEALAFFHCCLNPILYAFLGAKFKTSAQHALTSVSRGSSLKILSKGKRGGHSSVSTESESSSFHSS
Series [1] can be described thus: Cytotoxicity, methylene blue, 72 hours. The format is cell-based. As to conditions: human, CEM cells (acute lymphoblastic lymphoma).
The nature of series [2]: Cytotoxicity, methylene blue, 72 hours. In kind it is cell-based. As to conditions: human, TZM-bl cells.
Another series concerns HIV-1 IIIB. Nature of the series: HIV-1 inhibition in TZM-bl reporter cells. In kind it is cell-based. As to conditions: read-out: HIV-1 IC50, ± SD. Put shortly:
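TZM-bl cells (HeLa-derived; CD4, CCR5, CXCR4; LTR-driven β-galactosidase and luciferase reporters), 5 × 10³ per well, grown 1–2 days at 37°C, 5% CO2. Serially diluted test compound applied 30 min before infection with HIV-1 IIIB at MOI of one. Reporter activity read per well; IC50 from ≥ three independent experiments, standard deviation given.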

The subject of another series is N119^3.35S CXCR4 CAM. As to conditions: ref Mona et al., 2016; cited from earlier work.
In the next series the test system is HIV-1. As to conditions: read-out: HIV-1 IC50, cited from earlier work.
Another series deals with N119^3.35A/S CXCR4 CAMs. As to conditions: ref Zhang et al., 2002; cited from earlier work.

The IC50 is the concentration that gives 50% inhibition. As a reminder, the CC50 is the concentration giving 50% cytotoxicity. A high value points to lower toxicity to the cells.

human CXCR4, sequence (P61073 whole entry): as the sequence (P61073 whole entry N119A) above, with A119N counted along it

Consider `Cl.c1nc2c(NCc3cn(CCCNCCCNC4CCCCC4)nn3)nc(N3CCNCC3)nc2[nH]1` [CX0298, N-Cyclohexyl-N’-(3-{4-[(2-piperazin-1-yl-9H-purin-6-ylamino)-methyl]-[1,2,3]triazol-1-yl}-propyl)-propane-1,3-diamine hydrochloride salt], for which the IC50 at human CXCR4 stood at 27.8 ± 1.9 nM; in the series on HIV-1 IIIB, 4.2 ± 0.3 nM. The “functional classification on the N119^3.35A CAM” value on N119^3.35A CXCR4 is given as “neutral antagonists”. Also, the CC50 at 72 h in series [1] and in series [2] was > 50 µM each time.

Regarding `Cl.c1nc2c(NCC3CCC(CNCCCNC4CCCCC4)CC3)nc(N3CCNCC3)nc2[nH]1` (stereo not shown) [Compound B7, N-Cyclohexyl-N’-{4-[(2-piperazin-1-yl-9H-purin-6-ylamino)-methyl]-cyclohexylmethyl}-propane-1,3-diamine hydrochloride salt], the IC50 on human CXCR4 is 28 ± 2.7 nM; with HIV-1 IIIB, 2.4 ± 0.4 nM. Also, the “functional classification on the N119^3.35A CAM” value on N119^3.35A CXCR4 was “neutral antagonists”. For the same compound, the CC50 at 72 h in series [1] and in series [2] was > 50 µM each time.

As to `CC1(C)CN2C(CSC(=NC3CCCCC3)NC3CCCCC3)=CSC2=N1` [IT1t, N,N’-dicyclohexylcarbamimidothioic acid (5,6-dihydro-6,6-dimethylimidazo[2,1-b]thiazol-3-yl)methyl ester], the “effect on N119^3.35A signaling levels vs DMSO” value at N119^3.35A CXCR4 (1 μM, p < 0.0001) is “significantly reduced signaling levels”. Moreover, on N119^3.35A CXCR4, the “signal as % maximum of the WT signaling levels” value is ~ 25% and the “functional classification on the N119^3.35A CAM” value is “inverse agonism”. Moreover, in the series on N119^3.35S CXCR4 CAM, the “functional classification on the N119^3.35S CAM” value is “inverse agonist”. Moreover, the IC50 in the series with HIV-1 (ref Thoma et al., 2008) is 40 nM.

As for `c1cc(CN2CCCNCCNCCCNCC2)ccc1CN1CCCNCCNCCCNCC1` [AMD3100], at N119^3.35A CXCR4, the “signal as % maximum of the WT signaling levels” value is recorded as ~ 83% and the “functional classification on the N119^3.35A CAM” value is recorded as “partial agonism”. For the same compound, the “functional classification on N119^3.35A/S CAMs” value with N119^3.35A/S CXCR4 CAMs was “partial agonist”. For the same compound, the IC50 in the series on HIV-1 (ref Schols et al., 1997) was 4 to 10 nM.
